Measurements published in ChEMBL document CHEMBL1122051 (J Med Chem, 1982).

Experiments:
L5178Y [1] = experiment: Inhibitory activity against murine tumor cells (L5178Y/S); type: functional, Mus musculus
In short: (§1)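 L5178Y murine leukemia cells, MTX-sensitive (S) and MTX-resistant (R), kept in log-phase growth at 37 °C in RPMI-1640 with 10% fetal calf serum and 1% penicillin-streptomycin. Doubling times were 11-12 h (S) and 15-18 h (R). Cells seeded at 4.0-6.0 × 10^4 cells/mL, duplicate wells, at least six concentrations, final DMSO <2%. Untreated and DMSO controls included; cells counted by Coulter counter.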

L5178Y [2] = experiment: Inhibitory activity against murine tumor cells (L5178Y/R); type: functional, Mus musculus; in short: as §1
L5178Y [3] = experiment: Inhibitory action against murine tumor cells (L5178Y/R); type: functional, Mus musculus; in short: as §1
L5178Y [4] = experiment: Inhibitory action against murine tumor cells (L5178Y/S); type: functional, Mus musculus; in short: as §1
[5] = Partition coefficient (logP); type: physicochemical; settings: octanol/water
In short: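 Octanol/water partitioning. The protonated form was partitioned between octanol and 0.1 N HCl. The neutral form was partitioned between octanol and 0.1 N NaOH.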

| Structure (SMILES) | Log 1/C (L5178Y [1]) | Log 1/C (L5178Y [2]) | Log 1/C (L5178Y [3]) | Log 1/C (L5178Y [4]) | logP [5] |
| --- | --- | --- | --- | --- | --- |
| Nc1ncc(Cc2cccc(Br)c2)c(N)n1 | 5.52 | 4.12 | – | – | – |
| CC(=O)Nc1ccc(Cc2cnc(N)nc2N)cc1[N+](=O)[O-] | 5.11 | 3.2 | – | – | – |
| COc1cccc(Cc2cnc(N)nc2N)c1 | 5.06 | 3.63 | – | – | – |
| COc1ccc(Cc2cnc(N)nc2N)cc1 | 5.1 | 3.52 | – | – | – |
| CC(=O)Nc1ccc(Cc2cnc(N)nc2N)cc1 | 5.12 | 3.23 | – | – | – |
| Nc1ncc(Cc2ccc(Br)cc2)c(N)n1 | 5.38 | 3.98 | – | – | – |
| CN(C)c1ccc(Cc2cnc(N)nc2N)cc1 | 4.95 | 4.02 | – | – | – |
| Cc1cccc(Cc2cnc(N)nc2N)c1 | 5.5 | 4.15 | – | – | – |
| Nc1ncc(Cc2ccc([N+](=O)[O-])cc2)c(N)n1 | 5.18 | 3.67 | – | – | – |
| Nc1ccc(Cc2cnc(N)nc2N)cc1 | 4.65 | 3.58 | – | – | – |
| Nc1ncc(Cc2ccc(OC(F)(F)F)cc2)c(N)n1 | 5.24 | 4.46 | – | – | – |
| Nc1ncc(Cc2cccc(F)c2)c(N)n1 | 5.27 | 3.61 | – | – | – |
| Nc1ncc(Cc2ccc(F)cc2)c(N)n1 | 5.48 | 3.9 | – | – | – |
| Nc1ncc(Cc2cccc(C(F)(F)F)c2)c(N)n1 | 5.63 | 4.37 | – | – | – |
| Nc1ncc(Cc2ccccc2)c(N)n1 | 5.24 | 3.88 | – | – | – |
| Nc1ncc(Cc2cccc(OCc3ccccc3)c2)c(N)n1 | 5.91 | 4.7 | – | – | – |
| COc1ccc(Cc2cnc(N)nc2N)cc1C(F)(F)F | 5.85 | 4.39 | – | – | – |
| Nc1ncc(Cc2ccc(O)c(O)c2)c(N)n1 | 5.06 | 4.94 | – | – | – |
| Nc1ncc(Cc2ccc(Cl)cc2)c(N)n1 | 5.37 | 4.56 | – | – | – |
| CCCCOCc1cccc(Cc2cnc(N)nc2N)c1 | 5.74 | 3.93 | – | – | – |
| CCCCCCCOc1cccc(Cc2cnc(N)nc2N)c1 | 5.1 | 4.61 | – | – | – |
| COc1cc(Cc2cnc(N)nc2N)cc(OC)c1 | 5.47 | 3.83 | – | – | – |

| Structure (SMILES) | Log 1/C (L5178Y [1]) | Log 1/C (L5178Y [2]) | Log 1/C (L5178Y [3]) | Log 1/C (L5178Y [4]) | logP [5] |
| --- | --- | --- | --- | --- | --- |
| Nc1ncc(Cc2cccc(I)c2)c(N)n1 | 5.86 | 4.36 | – | – | – |
| Nc1ncc(Cc2cccc(O)c2)c(N)n1 | 4.89 | 3.09 | – | – | – |
| CCCCCCCOc1ccc(Cc2cnc(N)nc2N)cc1 | 5.13 | 5.67 | – | – | – |
| NC(=O)COc1cccc(Cc2cnc(N)nc2N)c1 | – | – | 3.14 | 4.91 | – |
| CCCCCCCCOc1cccc(Cc2cnc(N)nc2N)c1 | 5.12 | 4.92 | – | – | – |
| COCCOc1cccc(Cc2cnc(N)nc2N)c1 | 5.2 | 3.7 | – | – | – |
| COCCOc1ccc(Cc2cnc(N)nc2N)cc1OCCOC | 5.06 | 3.28 | – | – | – |
| COCc1cccc(Cc2cnc(N)nc2N)c1 | 5.28 | 3.65 | – | – | – |
| CCCCCCOc1cccc(Cc2cnc(N)nc2N)c1 | 5.3 | 5.16 | – | – | – |
| Nc1ncc(Cc2cc(CO)cc(CO)c2)c(N)n1 | 3.79 | 2.49 | – | – | – |
| CCCCCCOc1ccc(Cc2cnc(N)nc2N)cc1 | 5.47 | 5.48 | – | – | – |
| CCCCOc1cccc(Cc2cnc(N)nc2N)c1 | 5.74 | 4.99 | – | – | – |
| Nc1ncc(Cc2cccc(CO)c2)c(N)n1 | 4.97 | 2.98 | – | – | – |
| CCCCOc1ccc(Cc2cnc(N)nc2N)cc1 | 5.37 | 4.83 | – | – | – |
| CC1(C)N=C(N)N=C(N)N1c1ccc(CCCCc2ccc(S(=O)(=O)F)cc2Cl)c(Cl)c1 | – | – | – | – | 2.4 |
| Cc1ccc(Cc2cnc(N)nc2N)cc1 | 5.26 | 4.21 | – | – | – |
| Nc1ncc(Cc2cccc(Cl)c2)c(N)n1 | 5.39 | 3.85 | – | – | – |
| COCCOc1ccc(Cc2cnc(N)nc2N)cc1 | 4.77 | 3.08 | – | – | – |
| CS(=O)(=O)Oc1cccc(Cc2cnc(N)nc2N)c1 | – | – | 3.34 | 5.28 | – |
| COc1ccc(Cc2cnc(N)nc2N)cc1OC [DIAVERIDINE] | 5.41 | 3.54 | – | – | – |
| COCCOc1c(OC)cc(Cc2cnc(N)nc2N)cc1OC [TETROXOPRIM] | 4.2 | 3.16 | – | – | – |
